The values that follow come from PubChem BioAssay AID651950 (The Scripps Research Institute Molecular Screening Center, 2012).

Structures are written as SMILES. Unmarked numbers belong to inactive results. Activity calls are given as the source filed them. No rule for the calls is given here.

The experiment is described as follows: Hsp70 transcriptional activators, SAR follow-up, cell-based, HeLa, Hsp70 promoter luciferase, luminescence (AID 651950). The following applies: HeLa hsp70.1pr-luc reporter; at 99 µM (top of the series). The method, boiled down:
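Read-out: % activation relative to DMSO and MG132 controls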
As to `O=C1NC(=O)C(=C/C=C/c2ccco2)C(=O)N1`, the activation is -0.7% (active).

As to `COc1ccc(/C=C/C=C2C(=O)NC(=O)NC2=O)cc1`, the activation is -1.7% (active).

For `O=C1NC(=O)C(=C/C=C/c2ccc(Br)cc2)C(=O)N1`, the activation is -0.8% (active).

In the case of `O=C1NC(=O)C(=C/C=C/c2ccc(Cl)cc2)C(=O)N1`, the activation was -1.1% (active).

Regarding `O=C1NC(=O)N(Cc2ccccc2)C(=O)/C1=C/C=C/c1ccccc1`, the activation was -1.2% (active).

As to `C=CCN1C(=O)NC(=O)/C(=C/C=C/c2ccccc2)C1=O`, the activation was -1.7% (active).

Consider `O=C1NC(=O)C(=C/C=C/c2cccnc2)C(=O)N1`, for which the activation is 22.5%.

In the case of `O=C1NC(=O)C(=C/C=C/c2ccc([N+](=O)[O-])cc2)C(=O)N1`, the activation was -1.1% (active).

Take `CN(C)c1ccc(/C=C/C=C2C(=O)NC(=O)NC2=O)cc1`: the activation was 0.4%.
